According to PubChem BioAssay:
Calls of active or inactive are those of the source.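 The calls were made as follows: active = duplicate-averaged activation above buffer control mean plus 5 SD of those controls; inactive = the rest.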

Experiment: thallium flux activation in parental CHO cells, counter-screen for KCNQ1 potentiator project (AID 493006);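 as to activation: fluorescence ratio of max minus min over baseline after K+ and Tl+ depolarization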
Details: parental CHO-K1 cells, FluxOR thallium flux, at 10 µM; stronger effect = higher value
Summary of the method: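 Material: parental CHO-K1 cells, FluxOR dye-loaded; Also added: Potassium/thallium depolarization pulse; Schedule: overnight 37 °C plating, 90 min dye, 20 min dark compound; Signal: kinetic FluxOR fluorescence, 10 s baseline, 110 s after stimulus.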
With C[C@@H](NC(=O)OC(C)(C)C)c1nnc(S(=O)(=O)Cc2ccccc2)o1 the outcome was “inactive”. With COc1ccc(N=Nc2ccc(O)c3ncccc23)cc1 the activation was 176% (active). In the case of O=C(Nc1ccc(N2CCN(c3ccc(O)cc3)CC2)cc1)Oc1ccccc1, the outcome is reported as “inactive”. In the case of OCCCCNCc1ccc(OCc2ccc(Cl)cc2)cc1, the activation is reported as 220% (active). With Cc1cccc(CC2CC(=O)N(c3ccc(C)cc3Br)C2=O)c1 (stereo not drawn) the outcome was “inactive”. For CCCN(CCC)C(=S)NC(=O)c1ccc(-c2ccccc2)cc1, the activation was 436% (active). With COc1cc(C(=O)NC(=S)NC(C)C)cc(OC)c1OC the outcome was “inactive”. In the case of O=C(Nc1nc2c(F)cc(F)cc2s1)C1COc2ccccc2O1 (stereo not drawn), the activation is reported as 142% (active). In the case of CCOC(=O)c1sc(N2N=C(C)C(N=Nc3cccc(C)c3)C2=O)nc1C (stereo not drawn), the outcome is reported as “inactive”. For O=C(NC(=S)Nc1ccccc1)c1cc(-c2ccccc2)nc2ccccc12, the activation was 158% (active). For Cc1ccccc1OCc1nnc(SCCN2CCCC2)n1-c1ccccc1, the outcome was “inactive”. With CCOC(=O)c1cnc(SCC(=O)Nc2nc(C)c(C)s2)nc1N the outcome was “inactive”. In the case of O=[N+]([O-])c1ccc(/C=C/C2=NN(c3ccccc3)C(c3ccco3)C2)o1 (stereo not drawn), the outcome is reported as “inactive”. For CC(C)COn1c(=S)[nH]c2ccccc2c1=O, the activation was 164% (active). In the case of C/C(=N\Nc1nc2ccccc2[nH]1)c1ccc(Cl)s1, the outcome is reported as “inactive”. In the case of CC(O)Cc1cn([C@@H](CCCCN)C(=O)N2CCNCC2)nn1 (stereo partly drawn), the outcome is reported as “inactive”. For O=P(CCCCCCCCCP(=O)(c1ccccc1)c1ccccc1)(c1ccccc1)c1ccccc1, the activation was 256% (active). For CCOC(=O)C1(CCCc2ccccc2)CCN(Cc2cnc(C)s2)CC1, the outcome was “inactive”.
